Results from ChEMBL document CHEMBL4229392, “An Efficient Buchwald-Hartwig/Reductive Cyclization for the Scaffold Diversification of Halogenated Phenazines: Potent Antibacterial Targeting, Biofilm Eradication, and Prodrug Exploration” (J Med Chem, 2018).
In brackets after ≈: the same amount, converted by molar mass.

Experiments:
[1] = tested on: Staphylococcus epidermidis; assay: Antibacterial activity against methicillin-resistant Staphylococcus epidermidis ATCC 35984 after 16 to 18 hrs by broth microdilution method; assay type: functional
[2] = Half life in human serum by LC-MS analysis; assay type: ADME, cell-free
In short: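 Human serum pre-warmed to 37 °C, spiked with prodrug from 10 mM DMSO stock plus internal standard, vortexed, then held 1 to 60 min. At each time point, acetonitrile with 0.5% formic acid was added to precipitate proteins. Released active HP was quantified as its ratio to internal standard against standard curves.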

HeLa = assay: Cytotoxicity against human HeLa cells after 24 hrs by LDH release assy; assay type: cell-based
In short: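 HeLa cells in DMEM with 10% FBS at 37 °C, 5% CO2, dosed at 70-80% confluence with compound diluted in medium at 25, 50 and 100 µM for 24 h. Supernatant mixed with LDH reaction mixture, 30 min at room temperature, stopped, A490 read. Triton X-100 (2% v/v) as maximal-release control, medium only as no-death control, DMSO as vehicle. Three independent experiments.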

[3] = Hemolytic activity in human RBC at 200 uM after 1 hr relative to control; assay type: ADME, cell-based, Erythrocyte; settings: red blood cells (erythrocytes), read-out: Activity
In short: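 Human RBCs drawn fresh into EDTA were washed three times in Tris-buffered saline (0.01 M Tris, 0.155 M NaCl, pH 7.2). 2% hRBC suspension was added to compound from DMSO stock, final 200 µM, for 1 h at 37 °C, then centrifuged and supernatant OD405 read. Scaled between DMSO (0%) and Triton X (100%). Three independent experiments.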

Staphylococcus aureus [4] = assay: Antibacterial activity against methicillin-resistant Staphylococcus aureus BAA-1707 after 16 to 18 hrs by broth microdilution method; assay type: functional
In short: (§1)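 CLSI broth microdilution in Lysogeny Broth, eleven two-fold dilutions spanning 0.10–100 µM; ~10^5 cells per well from log-phase culture; DMSO vehicle (top 1% v/v). MIC = lowest concentration preventing growth after 16–18 h at 37 °C, supported by OD600; three independent experiments.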

Enterococcus faecium [5] = assay: Antibacterial activity against vancomycin-resistant Enterococcus faecium ATCC 700221 after 16 to 18 hrs by broth microdilution method; assay type: functional; in short: as §1
Staphylococcus aureus [6] = assay: Bactericidal activity against methicillin-resistant Staphylococcus aureus BAA-1707 planktonic cells after 24 hrs by calgary biofilm device method; assay type: organism-based
In short: (§2)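 Biofilms grown 24 h at 37 °C on Calgary device pegs from mid-log culture diluted 1,000-fold in TSB + 0.5% glucose; washed pegs challenged 24 h at 37 °C with 2-fold serial dilutions. Challenge medium subcultured into fresh TSBG overnight; MBC = concentration without visible turbidity; at least three independent experiments.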

Staphylococcus aureus [7] = assay: Induction of biofilm eradication of methicillin-resistant Staphylococcus aureus BAA-1707 after 24 hrs by calgary biofilm device method; assay type: functional
In short: (§3)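 Calgary device: biofilms established 24 h at 37 °C from mid-log culture diluted 1,000-fold in TSBG (0.5% glucose), washed, exposed 24 h to 2-fold serial dilutions, then peg lid moved to fresh TSBG for 24 h recovery. MBEC = lowest concentration giving no turbidity; at least three independent experiments.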

[8] = tested on: Staphylococcus epidermidis; assay: Induction of biofilm eradication of methicillin-resistant Staphylococcus epidermidis ATCC 35984 after 24 hrs by calgary biofilm device method; assay type: functional; in short: as §3
[9] = tested on: Staphylococcus epidermidis; assay: Bactericidal activity against methicillin-resistant Staphylococcus epidermidis ATCC 35984 planktonic cells after 24 hrs by calgary biofilm device method; assay type: organism-based; in short: as §2
Staphylococcus aureus [10] = assay: Induction of biofilm eradication of methicillin-resistant Staphylococcus aureus 2 after 24 hrs by calgary biofilm device method; assay type: functional; in short: as §3
Staphylococcus aureus [11] = assay: Bactericidal activity against methicillin-resistant Staphylococcus aureus 2 planktonic cells after 24 hrs by calgary biofilm device method; assay type: organism-based; in short: as §2
Enterococcus faecium [12] = assay: Bactericidal activity against vancomycin-resistant Enterococcus faecium ATCC 700221 planktonic cells after 24 hrs by calgary biofilm device method; assay type: organism-based; in short: as §2
Enterococcus faecium [13] = assay: Induction of biofilm eradication of vancomycin-resistant Enterococcus faecium ATCC 700221 after 24 hrs by calgary biofilm device method; assay type: functional; in short: as §3
[14] = tested on: Mycobacterium tuberculosis; assay: Antibacterial activity against Mycobacterium tuberculosis H37Ra ATCC 25177 after 7 days; assay type: functional; settings: H37Ra ATCC 25177, 168 h
In short: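 M. tuberculosis H37Ra grown two weeks in Middlebrook 7H9, diluted to OD600 0.01; two-fold serial dilutions 0.024–50 µM (streptomycin positive control, 0.16–340 µM); final DMSO 0.5%. Incubated 7 days at 37 °C; MIC = lowest concentration with no growth, OD600 recorded; three independent experiments.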

Staphylococcus aureus [15] = assay: Antibacterial activity against methicillin-resistant Staphylococcus aureus 2 after 16 to 18 hrs by broth microdilution method; assay type: functional; in short: as §1

SMILES | MIC [1] | IC50 (HeLa) | hemolysis at 1 h, 200 µM [3] | MIC (Staphylococcus aureus [4]) | MIC (Enterococcus faecium [5]) | MBC (Staphylococcus aureus [6]) | MBEC (Staphylococcus aureus [7]) | MBC [9] | MBEC (Staphylococcus aureus [10]) | other results
O=C(OCCOCCOCCOCCO)OCOc1c(Br)cc(Br)c2nc3ccccc3nc12 | > 100 µM | > 100 µM | 2.7% | > 100 µM | > 100 µM | – | – | – | – | half-life [2]: 7.3 min
COCCOCCOCCOC(=O)OCOc1c(Br)cc(Br)c2nc3ccccc3nc12 | > 100 µM | – | 1.4% | > 100 µM | > 100 µM | – | – | – | – | half-life [2]: 15.8 min
Cc1cc2nc3c(O)c(Br)cc(Br)c3nc2c(C)c1C | 0.1 µM (≈ 0.0396 µg/mL) | > 100 µM | 1.3% | 0.59 µM (≈ 0.234 µg/mL) | – | 150 µM (≈ 59.4 µg/mL) | 75 µM | 25 µM (≈ 9.9 µg/mL) | – | MBEC [8]: 25 µM
C[C@H]1c2cccc(O)c2C(=O)C2=C(O)[C@]3(O)C(=O)C(C(N)=O)=C(O)[C@@H](N(C)C)[C@@H]3[C@@H](O)[C@@H]21.O [DOXYCYCLINE] | – | – | – | – | – | – | – | – | 46.9 µM | MBC (Staphylococcus aureus [11]): 2 µM
CC(=O)N[C@@H](CS)C(=O)O [ACETYLCYSTEINE] | – | – | – | – | – | – | – | > 2000 µM | >2000 µM | MBC (Enterococcus faecium [12]): > 2000 µM; MBC (Staphylococcus aureus [11]): > 2000 µM; MBEC (Enterococcus faecium [13]): >2000 µM; MBEC [8]: >2000 µM
O=C(OCCSSCCOC(=O)c1ccccc1)OCOc1c(Br)cc(Br)c2nc3ccccc3nc12 | > 100 µM | > 100 µM | 1.3% | > 100 µM | > 100 µM | – | – | – | – | –
COCCOCCOCCOCCOC(=O)Oc1c(Br)cc(Br)c2nc3cc(Oc4ccccc4)ccc3nc12 | 0.075 µM (≈ 0.051 µg/mL) | – | ≤ 1% | 0.1 µM (≈ 0.068 µg/mL) | 0.3 µM (≈ 0.204 µg/mL) | 18.8 µM (≈ 12.8 µg/mL) | 4.69 µM | 9.38 µM (≈ 6.38 µg/mL) | – | half-life [2]: < 1 min; MBEC (Enterococcus faecium [13]): 1.17 µM
NC(=O)c1cnccn1 [PYRAZINAMIDE] | – | – | – | – | – | – | – | – | >2000 µM | MBC (Staphylococcus aureus [11]): > 2000 µM
CCCc1cn(Cc2ccc3nc4c(OC(C)=O)c(Br)cc(Br)c4nc3c2)nn1 | – | – | – | 100 µM (≈ 51.9 µg/mL) | > 100 µM | – | – | – | – | –
CCc1ccc2nc3c(O)ccc(Br)c3nc2c1 | 9.38 µM (≈ 2.84 µg/mL) | > 100 µM | – | – | 12.5 µM (≈ 3.79 µg/mL) | – | – | – | – | MIC [14]: 25 µM (≈ 7.58 µg/mL)
CCOC(=O)c1ccc2nc3c(O)c(Br)cc(Br)c3nc2c1 | – | – | – | – | 2.35 µM (≈ 1 µg/mL) | – | – | – | – | –
CCN(CC)c1ccc2nc3c(O)c(Br)cc(Br)c3nc2c1Br | 0.1 µM (≈ 0.0504 µg/mL) | > 100 µM | ≤ 1% | 0.15 µM (≈ 0.0756 µg/mL) | 0.3 µM (≈ 0.151 µg/mL) | 9.38 µM (≈ 4.73 µg/mL) | 4.69 µM | 9.38 µM (≈ 4.73 µg/mL) | – | MIC (Staphylococcus aureus [15]): 0.3 µM (≈ 0.151 µg/mL); MBEC [8]: 6.25 µM
c1ccc(CN(CCN(Cc2ccccn2)Cc2ccccn2)Cc2ccccn2)nc1 | – | – | ≤ 1% | 50 µM (≈ 21.2 µg/mL) | – | 250 µM (≈ 106 µg/mL) | >2000 µM | – | – | MBC (Enterococcus faecium [12]): 188 µM (≈ 79.8 µg/mL); MBEC (Enterococcus faecium [13]): >2000 µM
N#CC(C#N)=NNc1cccc(Cl)c1 [CARBONYL CYANIDE M-CHLOROPHENYLHYDRAZONE] | – | – | – | – | – | – | – | 31.3 µM (≈ 6.4 µg/mL) | 1000 µM | MBC (Staphylococcus aureus [11]): 31.3 µM (≈ 6.4 µg/mL); MBEC [8]: 93.8 µM
CC(=O)NC[C@H]1CN(c2ccc(N3CCOCC3)c(F)c2)C(=O)O1 [LINEZOLID] | – | – | ≤ 1% | 12.5 µM (≈ 4.22 µg/mL) | – | 31.3 µM (≈ 10.6 µg/mL) | >2000 µM | – | >2000 µM | MIC (Staphylococcus aureus [15]): 3.13 µM (≈ 1.06 µg/mL)
